Assays:
[1] = biological target: T1, Coagulation factor VII/tissue factor (Homo sapiens) (UniProt P08709+P13726); assay: Anticoagulant potency in human plasma as measured by prothrombin time; format: functional, cell-free
How it was run: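 Clotting assay in human plasma on a coagulation analyzer run per manufacturer's instructions; concentration doubling prothrombin time reported.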

[2] = biological target: T1, Coagulation factor VII/tissue factor (Homo sapiens); assay: Selectivity for fVIIa/TF complex over fXa; format: protein-complex assay
How it was run: (§1)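 Ki ratios; fXa and thrombin assays pH 7.4, fVIIa assay with 7 nM fVIIa, 11 nM relipidated tissue factor, 5 mM CaCl2 and substrate CH3SO2-D-CHA-But-Arg-pNA.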

[3] = biological target: T2, Coagulation factor VII (Homo sapiens, UniProt P08709); assay: Binding affinity to F7a/TF complex; format: protein-complex assay
T2 sequence (P08709 whole entry): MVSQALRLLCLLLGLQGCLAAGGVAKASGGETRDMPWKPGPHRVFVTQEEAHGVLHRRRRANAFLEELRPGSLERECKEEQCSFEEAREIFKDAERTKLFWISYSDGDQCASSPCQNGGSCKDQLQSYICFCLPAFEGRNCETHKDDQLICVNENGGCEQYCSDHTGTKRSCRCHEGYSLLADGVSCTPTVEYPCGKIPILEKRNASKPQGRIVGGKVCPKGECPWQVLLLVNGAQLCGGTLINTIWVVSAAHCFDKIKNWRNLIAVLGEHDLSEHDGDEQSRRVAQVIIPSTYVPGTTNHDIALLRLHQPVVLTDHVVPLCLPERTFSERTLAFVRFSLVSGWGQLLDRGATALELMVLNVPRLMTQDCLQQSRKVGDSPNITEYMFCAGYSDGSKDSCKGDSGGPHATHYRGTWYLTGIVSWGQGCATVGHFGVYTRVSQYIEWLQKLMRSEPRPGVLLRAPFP

[4] = biological target: T1, Coagulation factor VII/tissue factor (Homo sapiens); assay: Selectivity for fVIIa/TF complex over fIIa; format: protein-complex assay; how it was run: as §1
[5] = Plasma clearance in iv dosed C57BL/6 mice; format: ADME, organism-based; details: C57BL/6, mouse
How it was run: (§2)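 Single IV dose to female C57BL/6 mice or male Sprague–Dawley rats, NZW rabbits, Beagle dogs, or baboons; plasma concentrations measured by LC/MS/MS.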

[6] = test system: Canis familiaris; assay: Volume of distribution in iv dosed Beagle dog; format: ADME, organism-based, Canis lupus familiaris; details: in vivo; how it was run: as §2
[7] = Plasma clearance in iv dosed Sprague-Dawley rat; format: ADME, organism-based; how it was run: as §2
[8] = biological target: T1, Coagulation factor VII/tissue factor (Homo sapiens); assay: Anticoagulant potency in baboon as measured by prothrombin time at 0.5 mg/kg, iv 1 hr post dose; format: functional, organism-based; set-up: dose 0.5 mg/kg; details: Papio, target entry is the homologue from another species
How it was run: (§3)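 Conscious non-anticoagulated baboons with chronic femoral arterio-venous shunt; single IV bolus, thrombogenic device inserted 5 min post dose. Device: 2 cm ePTFE graft (4 mm id) filled with relipidated tissue factor, flow 100 mL/min (shear 265/s), 60 min. Platelets: 111-In-labeled autologous, gamma camera every 5 min; fibrin: 125-I fibrinogen, graft counted after 30 days decay; PT monitored throughout; reduction vs saline control.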

[9] = Plasma clearance in iv dosed Beagle dog; format: ADME, organism-based, Canis lupus familiaris; how it was run: as §2
[10] = test system: Baboon; assay: Inhibition of fibrin deposition in baboon at 0.1 mg/kg, iv 1 hr post dose relative to control; format: functional; details: Papio, in Papio anubis; how it was run: as §3
[11] = Mean residence time in iv dosed Beagle dog; format: ADME, organism-based, Canis lupus familiaris; details: in vivo; how it was run: as §2
[12] = test system: Mus musculus; assay: Volume of distribution in iv dosed C57BL/6 mice; format: ADME, organism-based; details: in vivo; how it was run: as §2
[13] = Mean residence time in iv dosed C57BL/6 mice; format: ADME, organism-based; details: C57BL/6, mouse, in vivo; how it was run: as §2
[14] = test system: Baboon; assay: Inhibition of fibrin deposition in baboon at 0.03 mg/kg, iv 1 hr post dose relative to control; format: functional; details: Papio, in Papio anubis; how it was run: as §3
[15] = Mean residence time in iv dosed baboon; format: ADME, organism-based, Papio; details: in vivo; how it was run: as §2
[16] = test system: Baboon; assay: Inhibition of fibrin deposition in baboon at 0.5 mg/kg, iv 1 hr post dose relative to control; format: functional; details: Papio, in Papio anubis; how it was run: as §3
[17] = Mean residence time in iv dosed Sprague-Dawley rat; format: ADME, organism-based; details: in vivo; how it was run: as §2
[18] = test system: Rattus norvegicus; assay: Volume of distribution in iv dosed Sprague-Dawley rat; format: ADME, organism-based; details: in vivo; how it was run: as §2
[19] = biological target: CYP2D6 (Homo sapiens, UniProt P10635); assay: Inhibition of CYP2D6 at 10 uM; format: ADME
CYP2D6, sequence (P10635 whole entry): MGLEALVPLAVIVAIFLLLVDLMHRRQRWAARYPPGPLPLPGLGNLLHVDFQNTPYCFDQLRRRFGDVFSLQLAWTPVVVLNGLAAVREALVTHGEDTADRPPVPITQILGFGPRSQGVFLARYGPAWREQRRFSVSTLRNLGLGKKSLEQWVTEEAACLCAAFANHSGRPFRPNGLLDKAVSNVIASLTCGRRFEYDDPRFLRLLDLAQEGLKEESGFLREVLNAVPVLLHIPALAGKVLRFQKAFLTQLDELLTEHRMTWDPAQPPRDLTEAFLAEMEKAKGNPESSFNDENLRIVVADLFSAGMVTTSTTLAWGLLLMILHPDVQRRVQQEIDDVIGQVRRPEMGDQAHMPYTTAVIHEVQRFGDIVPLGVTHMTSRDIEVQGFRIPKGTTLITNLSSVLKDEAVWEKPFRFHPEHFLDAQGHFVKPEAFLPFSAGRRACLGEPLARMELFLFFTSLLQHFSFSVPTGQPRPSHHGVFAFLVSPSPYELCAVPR
How it was run: (§4)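 Five cytochrome P450 isozymes tested at 10 µM; percent inhibition.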

[20] = biological target: T1, Coagulation factor VII/tissue factor (Homo sapiens); assay: Ratio of prothrombin time in baboon over prothrombin time in human
[21] = test system: Oryctolagus cuniculus; assay: Volume of distribution in iv dosed New Zealand White rabbit; format: ADME, organism-based; details: in vivo; how it was run: as §2
[22] = biological target: CYP3A4 (Homo sapiens, UniProt P08684); assay: Inhibition of CYP3A4 at 10 uM; format: ADME; how it was run: as §4
CYP3A4, sequence (P08684 whole entry): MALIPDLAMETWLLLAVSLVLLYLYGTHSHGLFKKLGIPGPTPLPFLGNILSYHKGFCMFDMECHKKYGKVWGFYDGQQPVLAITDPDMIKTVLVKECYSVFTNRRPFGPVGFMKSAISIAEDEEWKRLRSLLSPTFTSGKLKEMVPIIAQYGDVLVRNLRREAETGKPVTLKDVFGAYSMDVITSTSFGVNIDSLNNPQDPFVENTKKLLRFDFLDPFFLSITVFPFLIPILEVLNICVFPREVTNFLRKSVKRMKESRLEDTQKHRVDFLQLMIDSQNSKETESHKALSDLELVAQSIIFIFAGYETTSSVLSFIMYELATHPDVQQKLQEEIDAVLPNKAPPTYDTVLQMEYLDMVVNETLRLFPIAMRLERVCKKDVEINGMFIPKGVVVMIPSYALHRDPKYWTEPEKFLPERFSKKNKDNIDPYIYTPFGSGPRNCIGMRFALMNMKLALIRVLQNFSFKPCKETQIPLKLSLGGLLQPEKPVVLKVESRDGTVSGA

[23] = test system: Baboon; assay: Inhibition of platelet deposition in baboon at 0.03 mg/kg, iv 1 hr post dose relative to control; format: functional; details: Papio, in Papio anubis; how it was run: as §3
[24] = biological target: CYP2C9 (Homo sapiens, UniProt P11712); assay: Inhibition of CYP2C9 at 10 uM; format: ADME; how it was run: as §4
CYP2C9, sequence (P11712 whole entry): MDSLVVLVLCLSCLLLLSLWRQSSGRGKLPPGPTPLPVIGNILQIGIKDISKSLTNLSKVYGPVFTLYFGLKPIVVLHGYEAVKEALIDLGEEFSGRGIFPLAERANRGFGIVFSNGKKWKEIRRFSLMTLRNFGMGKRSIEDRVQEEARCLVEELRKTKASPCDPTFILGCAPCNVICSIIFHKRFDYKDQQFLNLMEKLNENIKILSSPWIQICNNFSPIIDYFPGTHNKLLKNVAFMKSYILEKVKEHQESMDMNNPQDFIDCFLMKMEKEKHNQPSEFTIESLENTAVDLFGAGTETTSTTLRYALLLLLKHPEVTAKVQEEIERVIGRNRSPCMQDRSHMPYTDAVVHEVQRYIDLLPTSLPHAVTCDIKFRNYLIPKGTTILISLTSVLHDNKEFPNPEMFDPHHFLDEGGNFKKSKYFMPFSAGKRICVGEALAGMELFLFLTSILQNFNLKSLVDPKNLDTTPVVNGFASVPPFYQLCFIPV

[25] = biological target: CYP2C19 (Homo sapiens, UniProt P33261); assay: Inhibition of CYP2C19 at 10 uM; format: ADME; how it was run: as §4
CYP2C19, sequence (P33261 whole entry): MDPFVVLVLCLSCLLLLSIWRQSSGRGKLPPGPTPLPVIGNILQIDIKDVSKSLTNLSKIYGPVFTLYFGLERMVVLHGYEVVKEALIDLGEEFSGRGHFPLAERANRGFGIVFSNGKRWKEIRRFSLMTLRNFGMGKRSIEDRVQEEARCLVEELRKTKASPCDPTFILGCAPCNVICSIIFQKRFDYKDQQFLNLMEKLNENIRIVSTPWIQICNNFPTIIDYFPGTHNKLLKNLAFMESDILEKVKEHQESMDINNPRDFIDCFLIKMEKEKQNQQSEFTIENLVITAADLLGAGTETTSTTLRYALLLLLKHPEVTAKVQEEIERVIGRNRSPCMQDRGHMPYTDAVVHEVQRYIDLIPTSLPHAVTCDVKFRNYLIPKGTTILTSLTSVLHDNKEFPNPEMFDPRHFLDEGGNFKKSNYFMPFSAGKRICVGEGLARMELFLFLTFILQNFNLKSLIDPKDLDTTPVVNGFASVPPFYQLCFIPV

[26] = test system: Baboon; assay: Effect on reduction of platelet deposition in iv dosed baboon after 60 mins; format: functional, organism-based; details: Papio, 1 h
How it was run: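 Sigmoid Emax model fitted to dose (mg/kg) versus percent inhibition of platelet deposition relative to control at 60 min post IV bolus in the baboon A-V shunt model; ED50 is the dose producing 50% of maximum effect.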

[27] = test system: Baboon; assay: Inhibition of platelet deposition in baboon at 0.5 mg/kg, iv 1 hr post dose relative to control; format: functional; details: Papio, in Papio anubis; how it was run: as §3
[28] = biological target: T1, Coagulation factor VII/tissue factor (Homo sapiens); assay: Anticoagulant potency in baboon as measured by prothrombin time at 0.1 mg/kg, iv 1 hr post dose; format: functional, organism-based; set-up: dose 0.1 mg/kg; details: Papio, target entry is the homologue from another species; how it was run: as §3
[29] = biological target: T3, CYP1A2 (Homo sapiens, UniProt P05177); assay: Inhibition of CYP1A2 at 10 uM; format: ADME; how it was run: as §4
T3 sequence (P05177 whole entry): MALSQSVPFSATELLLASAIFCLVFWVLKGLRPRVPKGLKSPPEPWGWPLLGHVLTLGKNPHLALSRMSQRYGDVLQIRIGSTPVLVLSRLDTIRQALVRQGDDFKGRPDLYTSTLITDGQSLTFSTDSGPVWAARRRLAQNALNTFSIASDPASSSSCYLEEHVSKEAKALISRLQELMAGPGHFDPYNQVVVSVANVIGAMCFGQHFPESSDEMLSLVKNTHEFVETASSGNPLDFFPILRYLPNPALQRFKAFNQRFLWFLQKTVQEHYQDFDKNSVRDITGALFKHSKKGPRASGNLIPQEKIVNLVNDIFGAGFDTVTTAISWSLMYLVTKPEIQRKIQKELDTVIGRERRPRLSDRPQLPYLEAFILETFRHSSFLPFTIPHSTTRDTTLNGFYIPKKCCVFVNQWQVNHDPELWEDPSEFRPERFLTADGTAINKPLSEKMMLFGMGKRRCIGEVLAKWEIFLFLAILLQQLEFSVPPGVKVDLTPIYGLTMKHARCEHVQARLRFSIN

[30] = Mean residence time in iv dosed New Zealand White rabbit; format: ADME, organism-based, Oryctolagus cuniculus; details: in vivo; how it was run: as §2
[31] = Plasma clearance in iv dosed New Zealand White rabbit; format: ADME, organism-based, Oryctolagus cuniculus; how it was run: as §2
[32] = biological target: T1, Coagulation factor VII/tissue factor (Homo sapiens); assay: Anticoagulant potency in baboon as measured by prothrombin time at 0.03 mg/kg, iv 1 hr post dose; format: functional, organism-based; set-up: dose 0.03 mg/kg; details: Papio, target entry is the homologue from another species; how it was run: as §3
[33] = test system: Baboon; assay: Volume of distribution in iv dosed baboon; format: ADME, organism-based, Papio; details: in vivo; how it was run: as §2
[34] = biological target: T1, Coagulation factor VII/tissue factor (Homo sapiens); assay: Anticoagulant potency in human plasma as measured by activated partial thromboplastin time
[35] = Plasma clearance in iv dosed baboon; format: ADME, organism-based, Papio; how it was run: as §2
[36] = test system: Baboon; assay: Inhibition of platelet deposition in baboon at 0.1 mg/kg, iv 1 hr post dose relative to control; format: functional; details: Papio, in Papio anubis; how it was run: as §3

SMILES: N=C(N)c1ccc2[nH]c(-c3cc(C(CC(=O)O)C(=O)O)cc(-c4cc(CCC(=O)O)ccc4O)c3O)nc2c1 (configuration not stated)
- 2PT [1]: 5.4 µM
- Ratio Ki [2]: 350
- Ki [3]: 13 nM
- Ratio Ki [4]: 11500

SMILES: N=C(N)c1ccc2[nH]c(-c3cc(C(CC(=O)O)C(=O)O)cc(-c4cc(CC(=O)O)ccc4O)c3O)nc2c1 (configuration not stated)
- 2PT [1]: 6.2 µM
- Ratio Ki [2]: 125
- Ratio Ki [4]: 12500

SMILES: N=C(N)c1ccc2[nH]c(-c3cc(C(CC(=O)O)C(=O)O)cc(-c4cc(F)ccc4O)c3O)nc2c1 (configuration not stated)
- 2PT [1]: 10.2 µM
- Ratio Ki [2]: 1800
- Ratio Ki [4]: 55500

SMILES: N=C(N)c1ccc2[nH]c(-c3cc(C(CC(=O)O)C(=O)O)cc(-c4cc(NC(N)=O)ccc4O)c3O)nc2c1 (configuration not stated)
- 2PT [1]: 4.9 µM
- Ratio Ki [2]: 270
- Ki [3]: 44 nM
- Ratio Ki [4]: 3400

SMILES: N=C(N)c1ccc2[nH]c(-c3cc(C(CC(=O)O)C(=O)O)cc(-c4cc(CN)ccc4O)c3O)nc2c1 (configuration not stated)
- 2PT [1]: 2.9 µM
- Ratio Ki [2]: 510
- Ki [3]: 35 nM
- Ratio Ki [4]: 4200

SMILES: N=C(N)c1ccc2[nH]c(-c3cc(C(CC(=O)O)C(=O)O)cc(-c4cc(C(N)=O)ccc4O)c3O)nc2c1 (configuration not stated)
- 2PT [1]: 3.6 µM
- Ratio Ki [2]: 1100
- Ki [3]: 14 nM
- Ratio Ki [4]: 10700

SMILES: N=C(N)c1ccc2nc(-c3cc(C(CC(=O)O)C(=O)O)cc(-c4cc(CC(=O)O)ccc4O)c3O)[nH]c2c1 (configuration not stated)
- Ki [3]: 12 nM

SMILES: N=C(N)c1ccc2nc(-c3cc(C(CC(=O)O)C(=O)O)cc(-c4cc(CC(N)=O)ccc4O)c3O)[nH]c2c1 (configuration not stated)
- Ki [3]: 12 nM

SMILES: N=C(N)c1ccc2[nH]c(-c3cc(C(CC(=O)O)C(=O)O)cc(-c4cc(CNC(N)=O)ccc4O)c3O)nc2c1 (configuration not stated)
- clearance [5]: 0.103 mL/min
- Vdss [6]: 6750 mL
- clearance [7]: 0.81 mL/min
- PT [8]: 11.6 s
- clearance [9]: 30.5 mL/min
- inhibition in vivo at 0.1 mg/kg [10]: 64%
- Ratio Ki [2]: 3600
- MRT [11]: 3.73 h
- Vdss [12]: 2.43 mL
- MRT [13]: 0.392 h
- inhibition in vivo at 0.03 mg/kg [14]: 20%
- MRT [15]: 3.87 h
- inhibition in vivo at 0.5 mg/kg [16]: 86%
- MRT [17]: 1.15 h
- Vdss [18]: 55.2 mL
- inhibition at 10 µM [19]: < 40%
- Ratio [20]: 1.05
- Vdss [21]: 1080 mL
- inhibition at 10 µM [22]: < 40%
- inhibition in vivo at 0.03 mg/kg [23]: 14%
- inhibition at 10 µM [24]: < 40%
- inhibition at 10 µM [25]: < 40%
- EC50 [26]: 170 nM
- ED50 ([26]; in Papio anubis, iv): 0.06 mg/kg
- Emax ([26]; in Papio anubis, iv): 99%
- inhibition in vivo at 0.5 mg/kg [27]: 87%
- PT [28]: 11.3 s
- inhibition at 10 µM [29]: < 40%
- MRT [30]: 3.03 h
- clearance [31]: 6.1 mL/min
- PT [32]: 11.3 s
- Vdss [33]: 5854 mL
- Ratio Ki [4]: > 100000
- 2aPTT [34]: 0.8 µM
- clearance [35]: 26.5 mL/min
- inhibition in vivo at 0.1 mg/kg [36]: 61%

SMILES: N=C(N)c1ccc2[nH]c(-c3cc(C(CC(=O)O)C(=O)O)cc(-c4cc(CC(N)=O)ccc4O)c3O)nc2c1 (configuration not stated)
- 2PT [1]: 6.4 µM
- Ratio Ki [2]: 280
- Ratio Ki [4]: 12500

SMILES: N=C(N)c1ccc2[nH]c(-c3cc(C(CC(=O)O)C(=O)O)cc(-c4cc(C(=O)O)ccc4O)c3O)nc2c1 (configuration not stated)
- 2PT [1]: 8.2 µM
- Ratio Ki [2]: 300
- Ki [3]: 43 nM
- Ratio Ki [4]: 3500
